Reference: PubChem BioAssay AID652138 (The Scripps Research Institute Molecular Screening Center, 2013)
Calls of active or inactive are those of the source.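 Rule for the calls: active = IC50 at or below 10 µM, the dose giving half-maximal inhibition of the luminescence signal; inactive = IC50 above 10 µM.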

molecular target: Perilipin-5 (Homo sapiens) + 1-acylglycerol-3-phosphate O-acyltransferase ABHD5 (Homo sapiens) (UniProt Q00G26+Q8WTS1); experiment: inhibition of ABHD5 association with MLDP – biochemical, luminescence, dose response, round 3, late-stage follow-up (AID 652138); details: split G. princeps luciferase complementation, 4 h
Sequence (Q00G26 whole entry, looked up): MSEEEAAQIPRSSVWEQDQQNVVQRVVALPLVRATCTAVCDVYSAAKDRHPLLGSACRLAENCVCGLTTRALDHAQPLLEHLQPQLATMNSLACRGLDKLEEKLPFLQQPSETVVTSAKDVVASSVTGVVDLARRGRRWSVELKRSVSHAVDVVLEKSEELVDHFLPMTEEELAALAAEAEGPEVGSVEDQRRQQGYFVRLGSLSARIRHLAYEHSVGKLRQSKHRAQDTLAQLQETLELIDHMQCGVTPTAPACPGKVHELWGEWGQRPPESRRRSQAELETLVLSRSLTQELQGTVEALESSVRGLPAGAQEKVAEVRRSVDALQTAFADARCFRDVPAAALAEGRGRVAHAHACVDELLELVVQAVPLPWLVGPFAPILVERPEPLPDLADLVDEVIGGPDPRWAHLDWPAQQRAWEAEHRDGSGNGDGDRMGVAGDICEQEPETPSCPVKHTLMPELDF
Sequence (Q8WTS1 whole entry, looked up): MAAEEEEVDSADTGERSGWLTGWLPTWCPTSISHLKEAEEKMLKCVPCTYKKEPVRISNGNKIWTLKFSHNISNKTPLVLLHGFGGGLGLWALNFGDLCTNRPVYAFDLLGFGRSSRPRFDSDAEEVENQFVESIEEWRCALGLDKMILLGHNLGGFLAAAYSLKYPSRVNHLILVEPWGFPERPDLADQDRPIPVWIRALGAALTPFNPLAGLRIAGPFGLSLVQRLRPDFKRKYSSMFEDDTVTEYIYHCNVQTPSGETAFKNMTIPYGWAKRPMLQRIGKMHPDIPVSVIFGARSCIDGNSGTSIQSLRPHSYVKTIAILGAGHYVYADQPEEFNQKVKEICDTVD
How it was run: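 Material: Split Gaussia princeps luciferase complementation, LucC-tagged ABHD5 with LucN-tagged MLDP | Compound dosing: Triplicate 10-point threefold series, top nominal 40 µM | Incubation: 4 h at 25 °C plus 30 min readout step | Technique: Coelenterazine luminescence | Control set: DMSO as low control, 25 µM trans-chalcone as high control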

IC50	Structure (SMILES)
inactive	CCCCNC(=O)Nc1ccc2c(c1)N(C)C(=O)c1ccccc1S2
4.71 µM	CCCCCCNC(=O)Nc1ccc2c(c1)N(C)C(=O)c1ccccc1S2
3.32 µM	CCCCCNC(=O)Nc1ccc2c(c1)N(C)C(=O)c1ccccc1S2

The remaining lines, values behind:

Structure (SMILES)	IC50
CCCCCCCNC(=O)Nc1ccc2c(c1)N(C)C(=O)c1ccccc1S2	7.78 µM
Cc1ccc2c(CC(=O)N3CCN(S(=O)(=O)c4ccc5c(c4)OCCO5)CC3)coc2c1	inactive
CN1C(=O)c2ccccc2Sc2ccc(NC(=O)NCCCc3ccccc3)cc21	4.04 µM
